Assay results taken from ChEMBL document CHEMBL2040798, “One-pot synthesis of novel isoindoline-1,3-dione derivatives bearing 1,2,4-triazole moiety and their preliminary biological evaluation” (Eur J Med Chem, 2012).

What was measured:
[1] = test system: Pyricularia grisea; experiment: Growth inhibition of Phyricularia oryzae Cav. at 150 mg/mL after 48 hrs by mycelium growth rate method; type: functional; parameters: dose or concentration left out as unconfirmed; settings: read-out: GI
[2] = test system: MKN-45; experiment: Cytotoxicity against human MKN45 cells after 48 hrs by MTT assay; type: functional, cell-based; settings: MKN-45, 48 h
Method in brief: (§1)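 MTT assay. Cells kept in DMEM with 10% FBS. HepG2 seeded at 1 × 10^4 cells/well; A549, PC-3M and MKN45 at 1.6 × 10^4 cells/well. Attachment 24 h at 37 °C. Compounds diluted in medium from 10 mM DMSO stocks; 0.1% DMSO served as negative control. Exposure 48 h at 37 °C, then MTT for 3 h. Formazan dissolved in DMSO and read at 570 nm. IC50 from a concentration series; mean of three independent experiments.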

[3] = Cytotoxicity against human PC3M cells after 48 hrs by MTT assay; type: functional, cell-based; settings: PC-3M; method in brief: as §1
[4] = test system: A549; experiment: Cytotoxicity against human A549 cells after 48 hrs by MTT assay; type: functional, cell-based; settings: A549, 48 h; method in brief: as §1
[5] = test system: HepG2; experiment: Cytotoxicity against human HepG2 cells after 48 hrs by MTT assay; type: functional, cell-based; settings: HepG2, 48 h; method in brief: as §1
[6] = test system: HepG2; experiment: Induction of apoptosis in human HepG2 cells after 24 hrs by flow cytometry; type: functional, cell-based
[7] = test system: HepG2; experiment: Cell cycle arrest in human HepG2 cells assessed as Sub-G0 phase cells at 8 uM after 24 hrs by flow cytometry (reference value: 2.48%); type: functional
[8] = test system: HepG2; experiment: Cell cycle arrest in human HepG2 cells assessed as S phase cells at 8 uM after 24 hrs by flow cytometry (reference value: 29.84%); type: functional
[9] = test system: HepG2; experiment: Cell cycle arrest in human HepG2 cells assessed as S phase cells at 4 uM after 24 hrs by flow cytometry (reference value: 29.84%); type: functional
[10] = test system: HepG2; experiment: Cell cycle arrest in human HepG2 cells assessed as G2/M phase cells at 4 uM after 24 hrs by flow cytometry (reference value: 16.38%); type: functional
[11] = test system: HepG2; experiment: Cell cycle arrest in human HepG2 cells assessed as S phase cells at 16 uM after 24 hrs by flow cytometry (reference value: 29.84%); type: functional
[12] = test system: HepG2; experiment: Cell cycle arrest in human HepG2 cells assessed as G2/M phase cells at 16 uM after 24 hrs by flow cytometry (reference value: 16.38%); type: functional
[13] = test system: HepG2; experiment: Cell cycle arrest in human HepG2 cells assessed as G0/G1 phase cells at 16 uM after 24 hrs by flow cytometry (reference value: 54.65%); type: functional
[14] = test system: HepG2; experiment: Cell cycle arrest in human HepG2 cells assessed as Sub-G0 phase cells at 16 uM after 24 hrs by flow cytometry (reference value: 2.48%); type: functional
[15] = test system: HepG2; experiment: Cell cycle arrest in human HepG2 cells assessed as Sub-G0 phase cells at 4 uM after 24 hrs by flow cytometry (reference value: 2.48%); type: functional
[16] = test system: HepG2; experiment: Cell cycle arrest in human HepG2 cells assessed as G0/G1 phase cells at 4 uM after 24 hrs by flow cytometry (reference value: 54.65%); type: functional
[17] = test system: A549; experiment: Ratio of Fluorouracil IC50 to compound IC50 for human A549 cells; type: functional
[18] = test system: HepG2; experiment: Cell cycle arrest in human HepG2 cells assessed as G2/M phase cells at 8 uM after 24 hrs by flow cytometry (reference value: 16.38%); type: functional
[19] = test system: HepG2; experiment: Cell cycle arrest in human HepG2 cells assessed as G0/G1 phase cells at 8 uM after 24 hrs by flow cytometry (reference value: 54.65%); type: functional
[20] = test system: HepG2; experiment: Ratio of Fluorouracil IC50 to compound IC50 for human HepG2 cells; type: functional

Compound | inhibition of growth [1] [%] | IC50 [2] [µM] | IC50 [3] [µM] | IC50 [4] [µM] | IC50 [5] [µM] | further results
CCc1nnc(SCC(=O)c2ccccc2)n1N1C(=O)c2ccccc2C1=O | < 50 | > 200 | > 200 | > 200 | > 200 | 
CCc1nnc(SCC(=O)c2ccc(C)cc2)n1N1C(=O)c2ccccc2C1=O | < 50 | > 200 | > 200 | > 200 | > 200 | 
COc1cc(-c2nnc(SCc3ccccc3Cl)n2N2C(=O)c3ccccc3C2=O)cc(OC)c1OC | < 50 | > 200 | > 200 | > 200 | > 200 | 
Cc1ccc(C(=O)CSc2nnc(C)n2N2C(=O)c3ccccc3C2=O)cc1 | ≥ 50 | > 200 | > 200 | > 200 | > 200 | 
CC(C)(C)C(=O)C(Oc1ccc(Cl)cc1)n1cncn1 (stereo not drawn) [TRIADIMEFON] | ≥ 80 |  |  |  |  | 
CCCc1nnc(SCC(=O)c2ccccc2)n1N1C(=O)c2ccccc2C1=O | < 50 | > 200 | > 200 | > 200 | > 200 | 
COc1cc(-c2nnc(SC)n2N2C(=O)c3ccccc3C2=O)cc(OC)c1OC | ≥ 50 | > 200 | > 200 | > 200 | > 200 | 
CCc1nnc(SCC(=O)c2ccc(Cl)cc2)n1N1C(=O)c2ccccc2C1=O | < 50 | > 200 | > 200 | > 200 | > 200 | 
COc1ccc(C(=O)CSc2nnc(-c3cc(OC)c(OC)c(OC)c3)n2N2C(=O)c3ccccc3C2=O)cc1 | < 50 | 37.2 | 32.8 | 30 | 28.7 | 
COc1cc(-c2nnc(SCC(=O)c3ccc(C)cc3)n2N2C(=O)c3ccccc3C2=O)cc(OC)c1OC | < 50 | 9.62 | 11.7 | 6.76 | 9.44 | Activity [6]: Dose-dependent effect; Activity [7]: 29.22%; Activity [8]: 17.5%; Activity [9]: 25.41%; Activity [10]: 14.4%; Activity [11]: 21.07%; Activity [12]: 6.31%; Activity [13]: 36.7%; Activity [14]: 32.58%; Activity [15]: 15.05%; Activity [16]: 40.73%; Ratio IC50 [17]: 4; Activity [18]: 11.38%; Activity [19]: 37.45%; Ratio IC50 [20]: 4
CCOC(=O)CSc1nnc(CC)n1N1C(=O)c2ccccc2C1=O | ≥ 50 | > 200 | > 200 | > 200 | > 200 | 
C#CCSc1nnc(CC)n1N1C(=O)c2ccccc2C1=O | ≥ 60 | > 200 | > 200 | > 200 | > 200 | 
COc1cc(-c2nnc(SCC(=O)c3ccc(Br)cc3)n2N2C(=O)c3ccccc3C2=O)cc(OC)c1OC | ≥ 60 | 22.3 | 22.6 | 16.1 | 27.7 | 
CSc1nnc(C)n1N1C(=O)c2ccccc2C1=O | < 50 | > 200 | > 200 | > 200 | > 200 | 
Cc1nnc(SCc2ccccc2)n1N1C(=O)c2ccccc2C1=O | < 50 | > 200 | > 200 | > 200 | > 200 | 
COc1cc(-c2nnc(SCC(=O)c3ccccc3C)n2N2C(=O)c3ccccc3C2=O)cc(OC)c1OC | < 50 | > 200 | > 200 | 144 | > 200 | 
COc1cc(-c2nnc(SCC(=O)c3ccccc3)n2N2C(=O)c3ccccc3C2=O)cc(OC)c1OC | ≥ 60 | > 200 | > 200 | > 200 | 171 | 
CCc1nnc(SCc2ccccc2)n1N1C(=O)c2ccccc2C1=O | ≥ 50 | > 200 | > 200 | > 200 | > 200 | 
C=CCSc1nnc(-c2cc(OC)c(OC)c(OC)c2)n1N1C(=O)c2ccccc2C1=O | ≥ 60 | > 200 | > 200 | > 200 | > 200 | 
CCOC(=O)CSc1nnc(C)n1N1C(=O)c2ccccc2C1=O | < 50 | > 200 | > 200 | > 200 | > 200 | 

Compound | inhibition of growth [1] [%] | IC50 [2] [µM] | IC50 [3] [µM] | IC50 [4] [µM] | IC50 [5] [µM] | further results
COc1cc(-c2nnc(SCC(=O)c3ccc(F)c(F)c3)n2N2C(=O)c3ccccc3C2=O)cc(OC)c1OC | < 50 | > 200 | 163 | > 200 | > 200 | 
CCc1nnc(SC)n1N1C(=O)c2ccccc2C1=O | < 50 | > 200 | > 200 | > 200 | > 200 | 
C#CCSc1nnc(CCC)n1N1C(=O)c2ccccc2C1=O | < 50 | > 200 | > 200 | > 200 | > 200 | 
COc1cc(-c2nnc(SCC(=O)c3ccc(F)cc3)n2N2C(=O)c3ccccc3C2=O)cc(OC)c1OC | < 50 | 126 | > 200 | > 200 | > 200 | 
Cc1nnc(SCc2ccccc2Cl)n1N1C(=O)c2ccccc2C1=O | ≥ 60 | > 200 | > 200 | > 200 | > 200 | 
COc1cc(-c2nnc(SCc3ccccc3)n2N2C(=O)c3ccccc3C2=O)cc(OC)c1OC | < 50 | > 200 | > 200 | > 200 | > 200 | 
CCCc1nnc(SC)n1N1C(=O)c2ccccc2C1=O | < 50 | > 200 | > 200 | > 200 | > 200 | 
Cc1nnc(SCC(=O)c2ccc(Cl)cc2)n1N1C(=O)c2ccccc2C1=O | ≥ 60 | > 200 | > 200 | > 200 | > 200 | 
CCCc1nnc(SCc2ccccc2Cl)n1N1C(=O)c2ccccc2C1=O | < 50 | > 200 | > 200 | > 200 | > 200 | 
CCCc1nnc(SCc2ccccc2)n1N1C(=O)c2ccccc2C1=O | < 50 | > 200 | > 200 | > 200 | > 200 | 
C=CCSc1nnc(CC)n1N1C(=O)c2ccccc2C1=O | < 50 | > 200 | > 200 | > 200 | > 200 | 
CCCc1nnc(SCC(=O)c2ccc(C)cc2)n1N1C(=O)c2ccccc2C1=O | ≥ 80 | > 200 | > 200 | > 200 | > 200 | 
C=CCSc1nnc(CCC)n1N1C(=O)c2ccccc2C1=O | < 50 | > 200 | > 200 | > 200 | > 200 | 
O=c1[nH]cc(F)c(=O)[nH]1 [FLUOROURACIL] |  | 41.7 | 22.6 |  |  | 
C#CCSc1nnc(-c2cc(OC)c(OC)c(OC)c2)n1N1C(=O)c2ccccc2C1=O | < 50 | > 200 | > 200 | > 200 | > 200 | 
CCOC(=O)CSc1nnc(-c2cc(OC)c(OC)c(OC)c2)n1N1C(=O)c2ccccc2C1=O | < 50 | > 200 | > 200 | > 200 | > 200 | 
CCCc1nnc(SCC(=O)c2ccc(Cl)cc2)n1N1C(=O)c2ccccc2C1=O | < 50 | > 200 | > 200 | > 200 | > 200 | 
COc1cc(-c2nnc(SCC(=O)c3ccc(Cl)cc3)n2N2C(=O)c3ccccc3C2=O)cc(OC)c1OC | < 50 | 26.6 | 20.7 | 9.03 | 22 | 
C#CCSc1nnc(C)n1N1C(=O)c2ccccc2C1=O | ≥ 60 | > 200 | > 200 | > 200 | > 200 | 
Cc1nnc(SCC(=O)c2ccccc2)n1N1C(=O)c2ccccc2C1=O | < 50 | > 200 | > 200 | > 200 | > 200 | 
